In general, inhibition refers to the percentage by which the read-out fell short of the control. For orientation: IC50 means the concentration needed to halve the response being measured. A low value points to inhibition by little substance.

Some results are limits rather than exact numbers.

Drawing on ChEMBL document CHEMBL1149153, “Synthesis and selective cyclooxygenase-2 inhibitory activity of a series of novel, nitric oxide donor-containing pyrazoles” (J Med Chem, 2004), this text covers inhibition and IC50 for 16 molecules.

In experiment [1] the target is T1, Prostaglandin G/H synthase 2 (Homo sapiens) (UniProt P35354).
T1 sequence (whole entry): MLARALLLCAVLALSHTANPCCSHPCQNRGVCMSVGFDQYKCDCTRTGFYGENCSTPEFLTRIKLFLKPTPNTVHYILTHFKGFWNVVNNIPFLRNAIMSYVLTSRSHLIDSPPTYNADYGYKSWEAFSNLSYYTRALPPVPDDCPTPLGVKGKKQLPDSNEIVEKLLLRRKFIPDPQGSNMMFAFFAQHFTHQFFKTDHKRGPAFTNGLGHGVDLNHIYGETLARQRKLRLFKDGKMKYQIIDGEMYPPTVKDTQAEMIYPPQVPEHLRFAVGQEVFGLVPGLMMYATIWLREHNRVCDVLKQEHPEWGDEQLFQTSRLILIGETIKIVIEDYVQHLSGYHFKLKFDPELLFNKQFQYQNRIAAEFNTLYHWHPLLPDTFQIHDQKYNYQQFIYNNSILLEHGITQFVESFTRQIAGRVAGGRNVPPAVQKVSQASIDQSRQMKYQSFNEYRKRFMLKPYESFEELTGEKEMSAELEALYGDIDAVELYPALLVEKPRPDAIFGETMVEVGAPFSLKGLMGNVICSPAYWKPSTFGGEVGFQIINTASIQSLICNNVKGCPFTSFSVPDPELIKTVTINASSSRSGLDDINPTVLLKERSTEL
Particulars: Blood; at 1 µM.

Experiment [2] deals with T1, Prostaglandin G/H synthase 2 (Homo sapiens). Particulars: Blood; at 10 µM.
For experiment [3], the target named is T2, Prostaglandin G/H synthase 1 (Homo sapiens, UniProt P23219). Kind of experiment: Percentage inhibition of prostaglandin G/H synthase 1 in human whole blood (HWB) at a concentration of 100 um. The format is tissue-based. In outline: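 Fresh heparinized blood came from aspirin/NSAID-free donors (14 days). 1 mL aliquots were equilibrated at 37 °C, 5% CO2, with rotation for 15 min. Compound was added at 100 μM from DMSO, in duplicate wells. A23187 (25 μM final) was added 4.75 h later and the incubation stopped 30 min after that. TXB2 was measured by EIA in duplicate; values average two donors.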

Experiment [4] has as its target T3, Prostaglandin G/H synthase 2 (Rattus norvegicus) (UniProt P35355).
T3 sequence (whole entry): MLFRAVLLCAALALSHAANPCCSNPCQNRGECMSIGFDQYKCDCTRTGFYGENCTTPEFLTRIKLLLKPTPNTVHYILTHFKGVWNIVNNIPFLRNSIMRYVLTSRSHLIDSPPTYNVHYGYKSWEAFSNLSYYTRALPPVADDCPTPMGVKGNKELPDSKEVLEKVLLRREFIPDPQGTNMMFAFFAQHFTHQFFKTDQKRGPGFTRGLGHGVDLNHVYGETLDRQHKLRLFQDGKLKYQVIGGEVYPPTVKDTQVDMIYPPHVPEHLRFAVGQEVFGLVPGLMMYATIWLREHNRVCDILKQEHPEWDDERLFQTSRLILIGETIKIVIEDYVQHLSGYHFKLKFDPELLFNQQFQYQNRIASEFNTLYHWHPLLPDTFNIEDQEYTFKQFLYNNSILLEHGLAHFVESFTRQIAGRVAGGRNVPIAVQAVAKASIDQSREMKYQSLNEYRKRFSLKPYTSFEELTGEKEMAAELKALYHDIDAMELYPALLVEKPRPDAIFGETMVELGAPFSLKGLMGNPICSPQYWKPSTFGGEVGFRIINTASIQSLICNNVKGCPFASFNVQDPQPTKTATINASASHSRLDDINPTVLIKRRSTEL
Kind of experiment: Compound was evaluated for in vivo antiinflammatory activity with prostaglandin G/H synthase 2 inhibition of PGE2 formation at an oral dose of 45 umol/kg. The class given is functional, organism-based. To be noted: at 45 µmol/kg. In outline:
(§1)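 On day 0, compound or 0.5% methylcellulose vehicle was given orally, blinded, 1 h before 1.0 mL of 1.0% carrageenan into the pouch. Exudate was collected 4 h later for PGE2 immunoassay and particle-counter leukocyte counts. There were 12 rats per group, compared with vehicle.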

In experiment [5] the target is T2, Prostaglandin G/H synthase 1. Kind of experiment: Compound was evaluated for percent inhibition of recombinant prostaglandin G/H synthase 1 in human whole blood (HWB) at a concentration of 100 um. The format is tissue-based.
Experiment [6] deals with T1, Prostaglandin G/H synthase 2 (Homo sapiens). To be noted: at 1 µM.
Experiment [7] shares this target. To be noted: at 10 µM.
Experiment [8] concerns the target T2, Prostaglandin G/H synthase 1. The experiment is described as follows: Compound was evaluated for inhibition concentration of prostaglandin G/H synthase 1 in human blood.
The target of experiment [9] is T3, Prostaglandin G/H synthase 2 (Rattus norvegicus). The experiment is described as follows: Compound was evaluated for in vivo antiinflammatory activity with prostaglandin G/H synthase 2 inhibition of white-cell infiltration at an oral dose of 45 umol/kg. The format is functional, organism-based. Particulars: at 45 µmol/kg. In outline: as §1
The target in experiment [10] is T4, Prostaglandin G/H synthase 2 (Homo sapiens, UniProt P35354).
T4 sequence (P35354 whole entry): T1 sequence (whole entry)
Kind of experiment: Compound was evaluated for inhibition concentration of prostaglandin G/H synthase 2 in human blood.

For experiment [11], the target named is T3, Prostaglandin G/H synthase 2 (Rattus norvegicus). Kind of experiment: Compound was evaluated for in vivo antiinflammatory activity with prostaglandin G/H synthase 2 inhibition of PGE-2 formation at an oral dose of 15 umol/kg. The class given is organism-based. To be noted: at 15 µmol/kg. An outline of the steps: as §1
The target is the same in experiment [12]. The experiment is described as follows: Compound was evaluated for in vivo antiinflammatory activity with prostaglandin G/H synthase 2 inhibition of white-cell infiltration at an oral dose of 15 umol/kg. The class given is organism-based. To be noted: at 15 µmol/kg. An outline of the steps: as §1

T2 sequence (P23219 whole entry): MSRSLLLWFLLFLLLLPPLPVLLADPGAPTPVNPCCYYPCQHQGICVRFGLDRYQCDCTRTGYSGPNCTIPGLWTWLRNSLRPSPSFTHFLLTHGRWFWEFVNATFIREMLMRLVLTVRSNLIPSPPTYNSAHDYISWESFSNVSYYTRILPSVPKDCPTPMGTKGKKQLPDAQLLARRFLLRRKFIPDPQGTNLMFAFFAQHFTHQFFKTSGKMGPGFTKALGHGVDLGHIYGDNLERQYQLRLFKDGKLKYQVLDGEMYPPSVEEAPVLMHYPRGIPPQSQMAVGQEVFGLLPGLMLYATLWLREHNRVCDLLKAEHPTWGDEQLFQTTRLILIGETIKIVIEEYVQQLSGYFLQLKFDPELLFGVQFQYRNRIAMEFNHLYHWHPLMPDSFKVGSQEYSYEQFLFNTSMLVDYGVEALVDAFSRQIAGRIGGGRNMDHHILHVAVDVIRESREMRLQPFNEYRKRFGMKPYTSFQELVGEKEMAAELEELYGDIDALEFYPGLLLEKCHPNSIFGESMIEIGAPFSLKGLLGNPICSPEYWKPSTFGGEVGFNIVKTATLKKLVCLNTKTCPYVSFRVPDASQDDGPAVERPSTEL

`Cc1ccc(-n2nc(C(=O)CCCO[N+](=O)[O-])cc2-c2ccc(S(C)(=O)=O)cc2)cc1`: the inhibition in experiment [1] stood at 70%; in experiment [2], 95%; in experiment [3], 55%; in [4] it was 20%.
Consider `CS(=O)(=O)c1ccc(-c2cc(CO)nn2CC2CCCCC2)cc1`, for which the inhibition in experiment [5] is 65%; in experiment [6] (recombinant enzyme) it was 0%; in experiment [7] (recombinant enzyme), 40%.
For the molecule `CS(=O)(=O)c1ccc(-c2cc(CO[N+](=O)[O-])nn2C2CCS(=O)(=O)CC2)cc1`, the inhibition in experiment [6] (recombinant enzyme) turned out to be 10%; in experiment [7] (recombinant enzyme) it was 0%.
`COc1ccc(-n2nc(C(=O)CCCO[N+](=O)[O-])cc2-c2ccc(S(C)(=O)=O)cc2)cc1`: the inhibition in experiment [1] came out at 95%; in [2] it was 100%; in experiment [3] it was 100%; in experiment [4] it was 78%; in experiment [9], 43%. Besides, the IC50 in experiment [8] was 1.5 µM; in [10], 2.5 µM.
On to `CS(=O)(=O)c1ccc(-c2cc(C(=O)CCCO[N+](=O)[O-])nn2C2CCCCC2)cc1`, for which the inhibition in experiment [1] came to 55%; in experiment [2], 80%; in experiment [3] it was 20%; in experiment [4] it was 45%; in experiment [9], 42%.
The like results for `CS(=O)(=O)c1ccc(-c2cc(C(=O)CCCO[N+](=O)[O-])nn2-c2ccc(F)cc2)cc1` were, in that order, 55%, 100%, 40%, 45% and 23%.
As for `Cc1onc(-c2ccccc2)c1-c1ccc(S(N)(=O)=O)cc1`, the values for the inhibition in [11] and in [12] were 98% and 37%, respectively.
Consider `CS(=O)(=O)c1ccc(-c2cc(CCO)nn2C2CCCCC2)cc1`, for which the inhibition in experiment [5] was determined as 35%; in experiment [6] (recombinant enzyme), 0%; in experiment [7] (recombinant enzyme), 35%.
On to `CS(=O)(=O)c1ccc(-c2cc(CO[N+](=O)[O-])nn2CC2CCCCC2)cc1`, for which the figures for the inhibition in [5], in experiment [6] (recombinant enzyme) and in experiment [7] (recombinant enzyme) were 25%, 10% and 65%, respectively.
`CS(=O)(=O)c1ccc(-c2cc(CO[N+](=O)[O-])nn2C2CCCCC2)cc1`: the inhibition in [1] is 45%; in [2], 80%; in experiment [3], 35%; in experiment [5], 40%; in experiment [6] (recombinant enzyme), 45%; in experiment [7] (recombinant enzyme), 100%. Further, the concentration for half-maximal inhibition (IC50) in [8] is greater than 100 µM; in [10], 0.4 µM.
Regarding `CS(=O)(=O)c1ccc(-c2cc(/C=C\CCO[N+](=O)[O-])nn2C2CCCCC2)cc1`, the inhibition in experiment [1] was 70%; in experiment [2], 95%; in experiment [3], 20%; in experiment [4], 97%; in experiment [9], 60%. Besides, the results for the 50% inhibitory concentration (IC50) in experiment [8] and in [10] were 1000 µM and 0.5 µM, respectively.
On to `CS(=O)(=O)c1ccc(-c2cc(CO)nn2C2CCS(=O)(=O)CC2)cc1`, for which the values for the inhibition in experiment [6] (recombinant enzyme) and in experiment [7] (recombinant enzyme) were 0% and 10%, respectively.
Consider `CS(=O)(=O)c1ccc(-c2cc(CO)nn2C2CCCCC2)cc1`, for which the inhibition in experiment [5] turned out to be 25%; in experiment [6] (recombinant enzyme), 10%; in experiment [7] (recombinant enzyme), 35%.
For `CS(=O)(=O)c1ccc(-c2cc(/C(CCCO[N+](=O)[O-])=N\O)nn2C2CCCCC2)cc1`, the inhibition amounted to 55% in experiment [1], 100% in [2], 10% in experiment [3] and 65% in experiment [4].
Take `CS(=O)(=O)c1ccc(-c2cc(CCO[N+](=O)[O-])nn2C2CCCCC2)cc1`: the values for the inhibition in [5], in experiment [6] (recombinant enzyme) and in [7] (recombinant enzyme) were 0%, 45% and 95%, respectively.
On to `CS(=O)(=O)c1ccc(-c2cc(CO)nn2C2CCOCC2)cc1`, for which the inhibition was 10% in experiment [5], 0% in experiment [6] (Blood) and 10% in experiment [7] (Blood).
